Source: PubChem (several laboratories)
Sampled rows, rich in hits. Any-hit rate of the full collection: about 11%.
TNAP act mid DEA = activators of human TNAP at intermediate phosphate acceptor | P05186 | purified TNAP, CDP-star luminescence, 100 mM DEA, 30 min; hits give high values; scale: 0 levamisole-inhibited, 1 vehicle-only enzyme | activation factor at 20 µM | 64,000 tested, under 10 active | AID 813;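 active means activation factor of at least 2 at 20 µM, relative to controls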
S1P3 ag = S1P3 (human) receptor agonism; Q99500; S1P3 NFAT-BLA reporter cells, FRET ratio; relative to 1 µM S1P, basal subtracted; activation, % at 4.5 µM; 0.1% of 60,000 active;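 active means activation above the screen-wide mean plus 3 SD, cut at about 4.5% in these data, passing the limit was not always enough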
Target sequence (Q99500 whole entry, looked up): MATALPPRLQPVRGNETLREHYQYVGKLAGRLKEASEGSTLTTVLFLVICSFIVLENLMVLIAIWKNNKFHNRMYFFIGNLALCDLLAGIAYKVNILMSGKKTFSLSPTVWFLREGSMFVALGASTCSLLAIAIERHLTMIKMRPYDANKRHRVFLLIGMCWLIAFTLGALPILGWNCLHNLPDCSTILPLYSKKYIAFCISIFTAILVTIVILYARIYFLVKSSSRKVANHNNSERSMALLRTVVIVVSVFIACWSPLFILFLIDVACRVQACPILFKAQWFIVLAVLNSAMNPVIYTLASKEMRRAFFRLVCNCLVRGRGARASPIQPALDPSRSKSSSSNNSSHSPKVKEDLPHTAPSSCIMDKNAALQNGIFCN
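Assay system: stable CHO line with human S1P3, Gα16, NFAT-BLA reporter; Detection: FRET β-lactamase substrate fluorescence, excitation 405 nm, 460/535 nm emission ratio, background-subtracted; Read-out: percent activation versus median 1 µM S1P response, basal-subtracted, per plate; Incubation: cells plated overnight, compound 4 h 37 °C, substrate 2 h RT.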
D1 allo mod = allosterically modulates the human D1 dopamine receptor. P21728. HEK293 D1, CRE-luciferase, dopamine EC30 potentiation; actives deviate in either direction. B-score at 10 µM. 5.9% of 58,000 active;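 active means luminescence count or its row- and column-corrected plate score outside the 99.7% band of the plate's sample wells, on either side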
M1 antagonist = M1 muscarinic receptor (rat) antagonism | P08482 | CHO-M1 cells, Fluo-4 calcium, ACh EC80 antagonist mode; hits give low values | B-score at 10 µM | 3.4% of 64,000 active | AID 628;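 active means calcium fluorescence response, raw or row-and-column corrected B-score, differing from the plate sample mean either way at a set confidence level, mostly lower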
S1P1 ag pot = S1P1 (human) agonism or agonism potentiation; P21453; S1P1 CRE-bla cells, forskolin, beta-lactamase FRET, potentiator mode; S1P1 agonist co-added at EC20, 2 nM; 100% = saturating reference agonist, 0% = basal; activation, % at 9.5 µM; 0.57% of 56,000 active;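 active means activation above a cutoff set at the mean activation of all tested compounds plus 3 SD, cut at about 54% in these data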;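 further: forskolin at 4 µM as EC80 and the EC20 agonist is SEW2871; 100% = SEW2871 at its EC100 plus forskolin at EC80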
M1 agonist = activates the M1 muscarinic receptor; CHO-M1 cells, Fluo-4 calcium fluorescence, agonist mode; hits give high values; 3% of 64,000 active; B-score at 10 µM; AID 626;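 active means fluorescence rise, raw or as B-score row- and column-corrected plate score, outside the 99.7% band of its plate's samples, either direction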
* = called active by the depositor; . = not tested or not shown.

SMILES | TNAP act mid DEA | S1P3 ag | D1 allo mod | M1 antagonist | S1P1 ag pot | M1 agonist
Nc1cccc2c1C(=O)N(c1ccccc1)C2=O | 0.9 | 0 | 2.5 | -0.37 | 30 | 70*
Cc1cc(C(=O)CSc2nc3ccccc3[nH]2)c(C)n1C | 0.8 | -1 | -2.9* | -0.032 | -6 | -0.031
COc1ccc2c(=O)c(-c3nc(C)cs3)coc2c1 | 0.9 | 1 | -5.9* | 0.91 | 4 | 1.1
Cc1ccc(Cn2nnc3c(=O)n(Cc4ccccc4C)cnc32)cc1 | 0.9 | 0 | 0.57 | -0.42 | -17 | -0.4
O=C(Nc1nc2c(s1)CCCC2)C1COc2ccccc2O1 (stereo not given) | 0.9 | -1 | -6.9* | 1 | -10 | 0.53
CCOC(=O)C1CCN(Cc2ccc(C(=O)OC)cc2)CC1 | 0.9 | -1 | -0.64 | -5.6* | . | 41*
c1ccc(Nc2nc3ccccc3[nH]2)nc1 | 1.2 | -2 | -0.54 | 0.26 | 9 | 0.044
O=C(OCc1nnc(-c2ccccc2)o1)c1ccc2c(c1)OCCO2 | 0.8 | 0 | 1.2 | -1.5 | 4 | -0.87
CCn1cc(C(=O)NC2CCCCC2C)c(=O)c2ccc(C)nc21 (stereo not given) | 0.9 | 1 | 0.85 | 0.81 | -4 | 0.42
C=CCOc1nc2c(c(=O)n(C)c(=O)n2C)n1Cc1ccccc1Cl | 0.9 | -2 | . | -0.013 | -2 | 0.79
O=S(=O)(Nc1cccnc1)c1cccs1 | 0.9 | 0 | 0.041 | 2.4* | -1 | 0.068
COc1ccccc1NC(=O)CSc1nc(O)cc(=O)[nH]1 | . | 0 | -0.47 | -0.96 | 0 | 0.18
C=CCn1nnnc1SCC(=O)Nc1cccc(OC)c1 | 0.9 | 0 | 0.081 | 11* | . | -0.66
COc1ccc(CCNC(=O)c2ccncc2)cc1OC | 0.9 | -2 | 0.076 | -0.031 | -10 | -0.31
O=C1C2ON(c3ccccc3)C(c3ccncc3)C2C(=O)N1c1ccccc1 (stereo not given) | 0.9 | -3 | . | 0.72 | -1 | -0.81
CCN(CC)C(=O)C1CCCN(c2ncnc3c2cnn3-c2ccc(Cl)cc2)C1 (stereo not given) | 0.9 | -1 | -3.6* | -0.08 | -45 | -1.5
CCCn1c(C)cc(=O)c2cc(NC(=O)c3cnccn3)ccc21 | 0.9 | 0 | 0.59 | . | -30 | .
Cc1ccc(S(=O)(=O)c2cc3c(=O)n4ccccc4nc3n(CC3CCCO3)c2=N)cc1C (stereo not given) | 0.8 | 0 | 10* | -0.055 | -43 | 0.46
O=C(Cn1c(-c2ccccc2)noc1=O)NCc1ccccc1 | 0.9 | 0 | -0.0061 | -0.077 | -2 | 0.19
Cc1ccc(S(=O)(=O)N2CCN(C3CC(=O)N(Cc4ccccc4)C3=O)CC2)cc1C (stereo not given) | 1 | -1 | -1.4 | -0.8 | 3 | -0.2
O=C(NC1=NCCS1)C1COc2ccccc2O1 (stereo not given) | 1 | 0 | -5.4* | -0.7 | 15 | -0.6
Cc1ccc(Nc2nc(N3CCOCC3)c3ccccc3n2)cc1 | 0.9 | -1 | -5.8* | 0.24 | 18 | 2.5
COc1ccc(-c2nn3c(-c4ccc(F)cc4)nnc3s2)cc1 | 0.9 | 1 | 0.99 | -2.4 | -9 | -0.21
Cc1ccc(-n2ncc3c(N4CCCC(C)C4)ncnc32)c(C)c1 (stereo not given) | 0.9 | -1 | -2.2 | -1 | 73* | 0.35
Cn1c(=O)c2c(nc(NCc3cccnc3)n2Cc2cccc(C(F)(F)F)c2)n(C)c1=O | 0.9 | -1 | -0.91 | 0.46 | 14 | -0.27
CC(=O)CCn1c(=O)n(CCC(C)=O)c(=O)n(CCC(C)=O)c1=O | 0.9 | -4 | . | -0.0014 | 3 | -0.46
N#C/C(=C(/O)CN1CCOCC1)c1nc(-c2ccccc2)cs1 | 0.9 | 0 | 0.14 | 0.87 | 3 | -0.0064
c1ccc(-n2ncc3c(N4CCCCC4)ncnc32)cc1 | 0.9 | -1 | -6.9* | 0.071 | -10 | 0.015
Cc1n[nH]c(C)c1S(=O)(=O)Nc1ccc2c(c1)OCCO2 | 0.9 | -1 | -4.2* | 2.3* | -10 | 0.34
